Measurements from ChEMBL document CHEMBL1155030, “Design of novel cyclic altered peptide ligands of myelin basic protein MBP83-99 that modulate immune responses in SJL/J mice” (J Med Chem, 2008).
Active and inactive are the calls of the source. No cut-off for these calls is given here. Where a SMILES comes first, the peptide text is derived from it.

Legend:
[1] = Effect on MBP83-99 peptide-induced SJL/J mouse spleen cells proliferation assessed as [3H]thymidine incorporation after 6 days; assay type: tissue-based; details: 144 h
Method in brief: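 Spleen cells taken 28 days after immunization of female 6-8 week SJL/J mice with native MBP83-99 in CFA. 1 × 10^5 cells/well were cultured 1-6 days at 37 °C with recall peptide (10 µg/ml); cells alone served as background. 1 µCi [3H]thymidine was added per well, 6 h before harvest, one plate per day. Reported as mean cpm of triplicate wells, three mice per group.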

spleen = assay: Increase in MBP83-99 peptide-induced IL4 production in SJL/J mouse spleen cells assessed per 0.5 million cells after 24 hrs by ELISpot analysis; assay type: functional, cell-based
Method in brief: (§1)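 Female SJL/J mice immunized with peptide in CFA or with peptide conjugated to reduced mannan (50 µg intradermal, days 0 and 14). Spleens taken at day 28. 5 × 10^5 cells/well were incubated 24 h at 37 °C with 10 µg/mL recall peptide on anti-IL-4-coated plates, then developed with biotin anti-IL-4, streptavidin-ALP and a colorimetric substrate. Triplicate wells. Reported as SFU/0.5 million cells minus cells-alone background.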

[2] = Induction of IL4 production in SJL/J mouse spleen cells assessed as spot forming unit per 0.5 million cells by ELISpot analysis; assay type: functional; method in brief: as §1

Row | Molecule | Activity [1] | Activity (spleen) | Activity [2]
1 | CC[C@H](C)[C@H](NC(=O)[C@H](CC(N)=O)NC(=O)[C@H](CCCCN)NC(=O)[C@H](Cc1ccccc1)NC(=O)[C@H](Cc1ccccc1)NC(=O)[C@H](Cc1c[nH]cn1)NC(=O)[C@@H](NC(=O)[C@@H](NC(=O)[C@@H]1CCCN1C(=O)[C@H](CC(N)=O)NC(=O)[C@@H](N)CCC(=O)O)C(C)C)C(C)C)C(=O)N[C@H](C(=O)N[C@H](C(=O)N1CCC[C@H]1C(=O)N[C@@H](CCCNC(=N)N)C(=O)N[C@H](C(=O)N1CCC[C@H]1C(=O)O)[C@@H](C)O)[C@@H](C)O)C(C)C | Active |  | 
2 | CC[C@H](C)[C@H](NC(=O)[C@H](CC(N)=O)NC(=O)[C@H](CCCCN)NC(=O)[C@H](Cc1ccccc1)NC(=O)[C@H](Cc1ccccc1)NC(=O)[C@H](Cc1cnc[nH]1)NC(=O)[C@@H](NC(=O)[C@@H](NC(=O)[C@@H]1CCCN1C(=O)[C@H](CC(N)=O)NC(=O)[C@@H](N)CCC(=O)O)C(C)C)C(C)C)C(=O)N[C@H](C(=O)N[C@H](C(=O)N1CCC[C@H]1C(=O)N[C@@H](CCCNC(=N)N)C(=O)N[C@H](C(=O)N1CCC[C@H]1C(=O)O)[C@@H](C)O)[C@@H](C)O)C(C)C |  | inactive | 
3 | CC[C@H](C)[C@@H]1NC(=O)[C@H](CC(N)=O)NC(=O)[C@H](C)NC(=O)[C@H](Cc2ccccc2)NC(=O)[C@H](Cc2ccccc2)NC(=O)[C@H](Cc2cnc[nH]2)NC(=O)[C@H](C(C)C)NC(=O)[C@H](C(C)C)NC(=O)[C@@H]2CCCN2C(=O)[C@H](CC(N)=O)NC(=O)[C@H](CCC(=O)O)NC(=O)[C@@H]2CCCN2C(=O)[C@H]([C@@H](C)O)NC(=O)[C@H](CCCNC(=N)N)NC(=O)[C@@H]2CCCN2C(=O)[C@H]([C@@H](C)O)NC(=O)[C@H](C(C)C)NC1=O (cyclo(ANIVTPRTPENPVVHFF)) |  |  | 70
4 | H-ENPVVHFFANIVTPRTP-OH |  | inactive | 600
